Source: ChEMBL document CHEMBL3861962 (Eur J Med Chem, 2016)
Values belong to the molecule of their own block, whether it stands above or below them. Where a SMILES comes first, the peptide text is derived from it. [ ]: non-standard residue; d: D form.

Legend:
[1] = Retention time of the compound; format: physicochemical
Cytochrome P450 2C9 [2] = target: T1, Cytochrome P450 2C9 (Homo sapiens, UniProt P11712); test: Drug level assessed as human recombinant CYP2C9-mediated compound formation treated with bosentan at 5 uM in presence of NADPH after 30 mins by LC-MS/MS analysis; format: ADME; details: recombinant enzyme, 0.5 h
Method in brief: (§1)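 Substrate at 5 μM final in 100 mM potassium phosphate, pH 7.4, incubated with human liver microsomes or baculovirus-expressed recombinant CYP3A4, 2D6 or 2C9. Reaction started with 1 mM NADPH and run 0, 15 and 30 min at 37 °C. Stopped with ice-cold acetonitrile containing labetalol internal standard, then centrifuged. Supernatant analysed by LC-MS/MS on a C18 column at 40 °C. Blank was enzyme without substrate.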

Cytochrome P450 3A4 [3] = target: T2, Cytochrome P450 3A4 (Homo sapiens, UniProt P08684); test: Drug level assessed as human recombinant CYP3A4-mediated compound formation treated with bosentan at 5 uM in presence of NADPH after 30 mins by LC-MS/MS analysis; format: ADME; details: recombinant enzyme, 0.5 h; method in brief: as §1
[4] = Drug level in human liver microsomes treated with bosentan at 5 uM in presence of NADPH after 30 mins by LC-MS/MS analysis; format: ADME; details: 0.5 h; method in brief: as §1
Cytochrome P450 2C9 [5] = target: T1, Cytochrome P450 2C9; test: Drug level assessed as human recombinant CYP2C9-mediated compound formation treated with 4-(tert-Butyl)-N-(6-ethoxy-5-(2-methoxyphenoxy)-[2,2'-bipyrimidin]-4-yl)benzenesulfonamide at 5 uM in presence of NADPH after 30 mins by LC-MS/MS analysis; format: ADME; details: recombinant enzyme, 0.5 h; method in brief: as §1
[6] = Drug level in human liver microsomes treated with 4-(tert-Butyl)-N-(6-ethoxy-5-(2-methoxyphenoxy)-[2,2'-bipyrimidin]-4-yl)benzenesulfonamide at 5 uM in presence of NADPH after 30 mins by LC-MS/MS analysis; format: ADME; details: 0.5 h; method in brief: as §1
Cytochrome P450 3A4 [7] = target: T2, Cytochrome P450 3A4; test: Drug level assessed as human recombinant CYP3A4-mediated compound formation treated with 4-(tert-Butyl)-N-(6-ethoxy-5-(2-methoxyphenoxy)-[2,2'-bipyrimidin]-4-yl)benzenesulfonamide at 5 uM in presence of NADPH after 30 mins by LC-MS/MS analysis; format: ADME; details: recombinant enzyme, 0.5 h; method in brief: as §1
Endothelin-1 receptor = target: T3, Endothelin-1 receptor (Homo sapiens, UniProt P25101); test: Antagonist activity at ETA receptor in human SKNMC cells assessed as inhibition of endothelin-1-mediated Ca2+ mobilization by fura-2/AM dye-based spectrofluorimetric method
T3 sequence (P25101 whole entry): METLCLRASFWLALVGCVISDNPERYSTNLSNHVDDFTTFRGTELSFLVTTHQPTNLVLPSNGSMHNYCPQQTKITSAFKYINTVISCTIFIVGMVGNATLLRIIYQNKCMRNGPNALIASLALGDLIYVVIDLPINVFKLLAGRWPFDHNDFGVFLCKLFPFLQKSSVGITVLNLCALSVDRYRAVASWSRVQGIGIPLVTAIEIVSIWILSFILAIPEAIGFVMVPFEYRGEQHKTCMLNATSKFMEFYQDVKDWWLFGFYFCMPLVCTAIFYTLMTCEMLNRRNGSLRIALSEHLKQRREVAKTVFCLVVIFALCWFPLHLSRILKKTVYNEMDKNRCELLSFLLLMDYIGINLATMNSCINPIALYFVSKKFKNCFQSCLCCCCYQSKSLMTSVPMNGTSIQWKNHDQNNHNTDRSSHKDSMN

Cytochrome P450 2C9 [8] = target: T1, Cytochrome P450 2C9; test: Drug metabolism assessed as human recombinant CYP2C9-mediated formation of 4-(1-hydroxy-2-methylpropan-2-yl)-N-(6-(2-hydroxyethoxy)-5-(2-methoxyphenoxy)-2,2'-bipyrimidin-4-yl)benzenesulfonamide at 5 uM in presence of NADPH after 30 mins by LC-MS/MS analysis; format: ADME; details: recombinant enzyme, 0.5 h; method in brief: as §1
Cytochrome P450 3A4 [9] = target: T2, Cytochrome P450 3A4; test: Drug metabolism assessed as human recombinant CYP3A4-mediated formation of 4-tert-butyl-N-(6-(2-hydroxyethoxy)-5-(2-hydroxyphenoxy)-2,2'-bipyrimidin-4-yl)benzenesulfonamide at 5 uM in presence of NADPH after 30 mins by LC-MS/MS analysis; format: ADME; details: recombinant enzyme, 0.5 h; method in brief: as §1
[10] = Drug metabolism in human liver microsomes assessed as formation of 4-(1-hydroxy-2-methylpropan-2-yl)-N-(6-(2-hydroxyethoxy)-5-(2-methoxyphenoxy)-2,2'-bipyrimidin-4-yl)benzenesulfonamide at 5 uM in presence of NADPH after 30 mins by LC-MS/MS analysis; format: ADME; details: 0.5 h; method in brief: as §1
Cytochrome P450 2D6 = Cytochrome P450 2D6 (Homo sapiens, UniProt P10635); test: Drug metabolism assessed as human recombinant CYP2D6-mediated metabolite formation by measuring parent compound remaining at 5 uM in presence of NADPH after 30 mins by LC-MS/MS analysis; format: ADME; details: recombinant enzyme, 0.5 h; method in brief: as §1
Cytochrome P450 3A4 [11] = target: T2, Cytochrome P450 3A4; test: Drug metabolism assessed as human recombinant CYP3A4-mediated formation of 4-(1-hydroxy-2-methylpropan-2-yl)-N-(6-(2-hydroxyethoxy)-5-(2-methoxyphenoxy)-2,2'-bipyrimidin-4-yl)benzenesulfonamide at 5 uM in presence of NADPH after 30 mins by LC-MS/MS analysis; format: ADME; details: recombinant enzyme, 0.5 h; method in brief: as §1
Cytochrome P450 3A4 [12] = target: T2, Cytochrome P450 3A4; test: Drug metabolism assessed as human recombinant CYP3A4-mediated metabolite formation by measuring parent compound remaining at 5 uM in presence of NADPH after 30 mins by LC-MS/MS analysis; format: ADME; details: recombinant enzyme, 0.5 h; method in brief: as §1
[13] = Metabolic stability in human liver microsomes assessed as parent compound remaining at 5 uM in presence of NADPH after 30 mins by LC-MS/MS analysis; format: ADME; details: read-out: Stability
Method in brief: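 Pooled human liver microsomes in 100 mM potassium phosphate, pH 7.4, with test compound at 5 μM final. Reaction started with 1 mM NADPH (final) and run at 37 °C in a shaking water bath for 0, 15 and 30 min. Stopped with an equal volume of ice-cold acetonitrile containing 0.6 μM labetalol as internal standard. Protein was spun out and the supernatant analysed by LC-MS/MS. Blank had no compound.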

[14] = Drug metabolism in human liver microsomes assessed as formation of 4-(1-hydroxy-2-methylpropan-2-yl)-N-(6-(2-hydroxyethoxy)-5-(2-hydroxyphenoxy)-2,2'-bipyrimidin-4-yl)benzenesulfonamide at 5 uM in presence of NADPH after 30 mins by LC-MS/MS analysis; format: ADME; details: 0.5 h; method in brief: as §1
Cytochrome P450 2C9 [15] = target: T1, Cytochrome P450 2C9; test: Drug metabolism assessed as human recombinant CYP2C9-mediated metabolite formation by measuring parent compound remaining at 5 uM in presence of NADPH after 30 mins by LC-MS/MS analysis; format: ADME; details: recombinant enzyme, 0.5 h; method in brief: as §1
Cytochrome P450 3A4 [16] = target: T2, Cytochrome P450 3A4; test: Drug metabolism assessed as human recombinant CYP3A4-mediated formation of 4-(1-hydroxy-2-methylpropan-2-yl)-N-(6-(2-hydroxyethoxy)-5-(2-hydroxyphenoxy)-2,2'-bipyrimidin-4-yl)benzenesulfonamide at 5 uM in presence of NADPH after 30 mins by LC-MS/MS analysis; format: ADME; details: recombinant enzyme, 0.5 h; method in brief: as §1
[17] = Cytotoxicity against CHOK1 cells assessed as decrease in cell viability after 24 hrs by MTT assay; format: toxicity, cell-based, Cricetulus griseus; details: Chinese hamster, CHO-K1 cells
Method in brief: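 CHO-k1 cells grown in phenol-red-free DMEM/F-12 with 10% FBS, seeded at 20,000 cells/well and allowed to attach overnight. Exposure was 24 h to 0.1–200 μM, with DMSO as vehicle control. MTT at 1 mg/mL for 3 h at 37 °C, formazan dissolved in DMSO, absorbance read at 570 nm. Data given as % OD of vehicle control; IC50 taken from dose–response curve fits.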

[18] = Drug metabolism in human liver microsomes assessed as formation of 4-tert-butyl-N-(6-(2-hydroxyethoxy)-5-(2-hydroxyphenoxy)-2,2'-bipyrimidin-4-yl)benzenesulfonamide at 5 uM in presence of NADPH after 30 mins by LC-MS/MS analysis; format: ADME; details: 0.5 h; method in brief: as §1
[19] = target: T4, Endothelin receptor type B (Homo sapiens) (UniProt P24530); test: (§2) Antagonist activity at ETB receptor in human BSMC assessed as inhibition of endothelin-1 or 3-mediated Ca2+ mobilization preincubated for 5 mins followed by endothelin-1 or 3 addition by fura-2/AM dye-based spectrofluorimetric method; format: functional
T4 sequence (whole entry): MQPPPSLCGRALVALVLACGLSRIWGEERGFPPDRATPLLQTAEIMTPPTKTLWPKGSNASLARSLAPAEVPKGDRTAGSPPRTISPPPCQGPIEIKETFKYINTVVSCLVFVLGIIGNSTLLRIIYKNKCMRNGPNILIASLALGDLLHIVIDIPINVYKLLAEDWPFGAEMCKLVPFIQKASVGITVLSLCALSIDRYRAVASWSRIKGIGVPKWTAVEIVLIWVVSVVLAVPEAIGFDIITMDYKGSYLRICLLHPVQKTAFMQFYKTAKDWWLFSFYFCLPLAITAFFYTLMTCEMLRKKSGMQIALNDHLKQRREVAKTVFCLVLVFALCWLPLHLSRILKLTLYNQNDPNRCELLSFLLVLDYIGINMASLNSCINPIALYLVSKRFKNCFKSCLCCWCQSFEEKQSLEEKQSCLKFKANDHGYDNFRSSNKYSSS

[20] = target: T5, Endothelin receptor type B (Homo sapiens, UniProt P24530); test: as §2; format: functional
T5 sequence (P24530 whole entry): T4 sequence (whole entry)

T1 sequence (P11712 whole entry): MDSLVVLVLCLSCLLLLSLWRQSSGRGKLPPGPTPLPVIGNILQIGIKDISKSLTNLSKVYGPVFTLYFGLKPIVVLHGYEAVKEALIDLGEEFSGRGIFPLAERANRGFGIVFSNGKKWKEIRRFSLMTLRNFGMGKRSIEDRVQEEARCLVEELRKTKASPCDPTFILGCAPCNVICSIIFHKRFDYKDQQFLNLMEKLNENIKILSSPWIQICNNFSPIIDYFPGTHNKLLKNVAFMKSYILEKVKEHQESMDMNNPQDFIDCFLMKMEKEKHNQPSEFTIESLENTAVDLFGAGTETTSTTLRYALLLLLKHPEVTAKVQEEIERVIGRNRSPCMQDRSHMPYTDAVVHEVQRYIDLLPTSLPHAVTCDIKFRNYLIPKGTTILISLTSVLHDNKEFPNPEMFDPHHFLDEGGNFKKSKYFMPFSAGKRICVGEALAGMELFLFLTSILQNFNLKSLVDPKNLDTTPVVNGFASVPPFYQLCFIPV
T2 sequence (P08684 whole entry): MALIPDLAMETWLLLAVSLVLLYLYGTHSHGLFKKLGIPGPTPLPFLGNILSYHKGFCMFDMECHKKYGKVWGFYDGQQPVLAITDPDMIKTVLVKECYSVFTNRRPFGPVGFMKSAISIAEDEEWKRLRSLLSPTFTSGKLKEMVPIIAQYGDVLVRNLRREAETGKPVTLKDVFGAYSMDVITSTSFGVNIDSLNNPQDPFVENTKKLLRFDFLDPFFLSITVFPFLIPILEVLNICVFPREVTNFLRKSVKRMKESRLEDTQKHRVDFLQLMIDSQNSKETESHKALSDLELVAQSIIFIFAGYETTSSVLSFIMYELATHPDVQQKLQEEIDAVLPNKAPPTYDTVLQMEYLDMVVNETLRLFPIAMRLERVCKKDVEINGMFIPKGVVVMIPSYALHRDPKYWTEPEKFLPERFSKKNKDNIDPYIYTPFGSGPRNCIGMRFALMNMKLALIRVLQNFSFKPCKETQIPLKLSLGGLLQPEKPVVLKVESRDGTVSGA
Sequence of Cytochrome P450 2D6 (P10635 whole entry): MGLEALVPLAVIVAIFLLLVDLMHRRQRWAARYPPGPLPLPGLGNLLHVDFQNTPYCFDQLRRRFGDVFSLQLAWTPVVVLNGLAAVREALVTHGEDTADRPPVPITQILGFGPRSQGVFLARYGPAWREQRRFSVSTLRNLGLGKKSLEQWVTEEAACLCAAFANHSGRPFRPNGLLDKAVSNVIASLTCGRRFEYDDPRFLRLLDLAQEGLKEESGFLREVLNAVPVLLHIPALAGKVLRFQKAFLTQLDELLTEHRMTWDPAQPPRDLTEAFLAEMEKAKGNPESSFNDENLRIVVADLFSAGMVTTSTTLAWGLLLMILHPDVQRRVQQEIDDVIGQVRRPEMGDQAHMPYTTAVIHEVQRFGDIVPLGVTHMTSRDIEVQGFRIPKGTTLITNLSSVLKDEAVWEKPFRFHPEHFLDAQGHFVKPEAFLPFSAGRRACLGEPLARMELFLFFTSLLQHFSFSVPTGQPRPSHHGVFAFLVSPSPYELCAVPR

Structure (SMILES): CCOc1nc(-c2ncccn2)nc(NS(=O)(=O)c2ccc(C(C)(C)CO)cc2)c1Oc1ccccc1OC
Retention_time [1]: 4.99 min
Drug metabolism (Cytochrome P450 2C9 [5]): Metabolite_Detected
Drug metabolism [6]: Metabolite_Detected
Drug metabolism (Cytochrome P450 3A4 [7]): Metabolite_Detected

Structure (SMILES): CC(C)C[C@@H]1NC(=O)[C@@H](C(C)C)NC(=O)[C@@H]2CCCN2C(=O)[C@@H](CC(=O)O)NC(=O)[C@@H](Cc2c[nH]c3ccccc23)NC1=O [BQ-123] (cyclo(L[dW][dD]P[dV]))
IC50 (Endothelin-1 receptor): 0.62 nM

Structure (SMILES): CCCC[C@@H](NC(=O)[C@@H](Cc1cn(C(=O)OC)c2ccccc12)NC(=O)[C@H](CC(C)(C)C)NC(=O)N1[C@H](C)CCC[C@@H]1C)C(=O)O
Kb [19]: 0.5 nM
IC50 [20]: 0.41 nM

Second part, led by results:

Retention_time [1]: 3.79 min
Drug metabolism (Cytochrome P450 2C9 [2]): Metabolite_Detected
Drug metabolism (Cytochrome P450 3A4 [3]): Metabolite_Detected
Drug metabolism [4]: Metabolite_Detected
Structure (SMILES): COc1ccccc1Oc1c(NS(=O)(=O)c2ccc(C(C)(C)CO)cc2)nc(-c2ncccn2)nc1OCCO

Drug metabolism (Cytochrome P450 2C9 [8]): Metabolite_Detected
Drug metabolism (Cytochrome P450 3A4 [9]): Metabolite_Detected
Drug metabolism [10]: Metabolite_Detected
Retention_time [1]: 5.1 min
Stability (Cytochrome P450 2D6): > 99%
Drug metabolism (Cytochrome P450 3A4 [11]): Metabolite_Detected
Stability (Cytochrome P450 3A4 [12]): 20.9%
remaining at 0.5 h, 5 µM [13]: 91.6%
Drug metabolism [14]: Metabolite_Detected
Stability (Cytochrome P450 2C9 [15]): 75.8%
Drug metabolism (Cytochrome P450 3A4 [16]): Metabolite_Detected
Drug metabolism [18]: Metabolite_Detected
Structure (SMILES): COc1ccccc1Oc1c(NS(=O)(=O)c2ccc(C(C)(C)C)cc2)nc(-c2ncccn2)nc1OCCO [BOSENTAN]
IC50 at 24 h [17]: 196000 nM
